Shown are actives, neighbours in structure and some others; about 2.5% of the full set was active somewhere.
mABHD4 FP = ABHD4 inhibitors, primary screen, biochemical, fluorescence polarization, mouse; (Lyso)-N-acylphosphatidylethanolamine lipase (Mus musculus), Q8VD66; 370,000 compounds, 0.54% hits; AID 720543, 2013; inhibition, % at 8.92 µM; purified mABHD4, FP-Rh probe fluorescence polarization;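 active = inhibition exceeding the mean over every tested compound plus 3 SD, cut at about 30% in these data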
Target sequence (Q8VD66 whole entry, looked up): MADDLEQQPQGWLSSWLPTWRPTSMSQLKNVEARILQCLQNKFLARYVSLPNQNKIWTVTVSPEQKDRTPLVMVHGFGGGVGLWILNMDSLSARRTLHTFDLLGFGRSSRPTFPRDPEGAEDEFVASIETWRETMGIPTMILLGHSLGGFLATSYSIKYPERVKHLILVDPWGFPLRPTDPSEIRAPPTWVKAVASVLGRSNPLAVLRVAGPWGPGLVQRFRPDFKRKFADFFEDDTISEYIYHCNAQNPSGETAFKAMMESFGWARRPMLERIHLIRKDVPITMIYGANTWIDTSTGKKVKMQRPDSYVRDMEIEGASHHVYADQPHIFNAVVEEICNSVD
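Material: mouse ABHD4 enzyme, wild type; Benchmarks: S159A mutant high control, sample median low control; Buffer or medium: HEPES pH 7.0, NaCl, Pluronic buffer; Signal: fluorescence polarization; Read-out: percent inhibition of probe binding, normalized to plate controls; Timing: pre-incubation 45 min, probe exposure 60 min, at 25 °C; Dosing: 8.92 µM, single dose.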
HTRA1 inh = HTRA1 serine protease inhibitors, primary screen, biochemical, fluorescence polarization, HTS; inhibition, % at 5.96 µM; Q92743; recombinant HTRA1, FP-rhodamine activity-based probe; 340,000 compounds, 0.5% hits; in the data active = inhibition above about 36%
SIAE inh = human SIAE inhibitors, primary screen, biochemical, fluorescence polarization, FP-Rh probe, 1536-well HTS | Sialate O-acetylesterase (Homo sapiens), Q9HAT2 | SIAE FP-Rh probe binding | inhibition, % at 9.66 µM | 370,000 compounds, 0.69% hits | AID 1053197, 2014;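 active = inhibition above a cutoff: mean of compounds within the control limits plus 3 SD of those, cut at about 17% in these data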
PRMT1 FP inh = PRMT1 methyltransferase inhibitors, primary screen, biochemical, fluorescence polarization | Protein arginine N-methyltransferase 1 (Homo sapiens), Q99873 | AID 652257, 2013 | 370,000 compounds, 1.3% hits | inhibition, % at 2.79 µM | recombinant PRMT1, activity-based probe fluorescence polarization;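 active = inhibition above about 21% made by adding two undisclosed values, limit read from the data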
TCR-CD3 inh = inhibitors of human TCR-CD3 interaction, primary screen, biochemical, fluorescence, TAMRA-labeled TCR probe; 360,000 compounds, 0.37% hits; inhibition, % at 9.4 µM; T-cell receptor (TCR); in the data active = inhibition above about 19%;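 also: recombinant mutant TCR 2C K166C tagged with TAMRA read by polarization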
SIAE confirm = human SIAE inhibitors, retest, confirmation, biochemical, fluorescence polarization, FP-Rh probe, triplicate; shares compounds with SIAE inh; SIAE FP-Rh activity-based probe; inhibition, % at 9.66 µM; 2,300 compounds, 13% hits;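 active = mean inhibition of the replicates above the hit cutoff set in the primary screen, cut at about 17% in these data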;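 also: inhibitors lower polarization as more probe stays unbound to SIAE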
A number is an active result.

What do the screens show for `COc1ccc(NC(=O)CSc2nnc(Cn3cnc4ccccc43)o2)cc1`?
mABHD4 FP: inactive; HTRA1 inh: inactive; SIAE inh: 18.0; PRMT1 FP inh: inactive; TCR-CD3 inh: inactive; SIAE confirm: inactive

How did O=C(N/N=C/c1sc(N2CCOCC2)nc1-c1ccccc1)c1ccc(O)cc1 do in these assays?
mABHD4 FP: inactive; HTRA1 inh: inactive; SIAE inh: inactive; PRMT1 FP inh: inactive; TCR-CD3 inh: inactive

Results for Cc1ccc(O)c(Nc2c3ccccc3nc3ccccc23)c1 ?
mABHD4 FP: inactive; HTRA1 inh: inactive; SIAE inh: 36.6; PRMT1 FP inh: inactive; TCR-CD3 inh: inactive; SIAE confirm: inactive

What do the screens show for `O=C1N2CCc3ccccc3C2CS(=O)(=O)N1Cc1ccc(F)cc1` (centres undefined)?
mABHD4 FP: inactive; SIAE inh: inactive; PRMT1 FP inh: inactive

How did Oc1c(C=C2N=c3ccccc3=N2)sc(=S)n1-c1ccc2ccccc2c1 do in these assays?
mABHD4 FP: inactive; HTRA1 inh: inactive; SIAE inh: inactive; PRMT1 FP inh: inactive; TCR-CD3 inh: inactive

What do the screens show for `COc1ccc2[nH]c(C(=O)N/N=C/c3ccccc3OC)cc2c1`?
mABHD4 FP: inactive; HTRA1 inh: inactive; SIAE inh: inactive; PRMT1 FP inh: inactive; TCR-CD3 inh: inactive

What do the screens show for `COc1ccc(OC)c(S(=O)(=O)NCC(c2ccco2)N2CCc3ccccc32)c1` (centres undefined)?
mABHD4 FP: inactive; HTRA1 inh: inactive; SIAE inh: 17.7; PRMT1 FP inh: inactive; TCR-CD3 inh: inactive; SIAE confirm: inactive

What do the screens show for `COc1cccc(CN[C@@H]2CC[C@@]34CCCN3C(=O)CCC[C@H]4C2)c1`?
mABHD4 FP: inactive; SIAE inh: inactive; PRMT1 FP inh: inactive

How did O=C(CC(Nc1cccc(Cl)c1Cl)C(=O)OCC(=O)c1cccs1)c1ccccc1 (centres undefined) do in these assays?
mABHD4 FP: inactive; HTRA1 inh: inactive; SIAE inh: inactive; PRMT1 FP inh: inactive; TCR-CD3 inh: inactive

How did CC(=O)Nc1ccc(O)cc1[N+](=O)[O-] do in these assays?
mABHD4 FP: inactive; HTRA1 inh: inactive; SIAE inh: 20; PRMT1 FP inh: inactive; TCR-CD3 inh: inactive; SIAE confirm: inactive

What do the screens show for `Cc1ccc(NC(=O)CSc2nccn2Cc2ccccc2)cc1C`?
mABHD4 FP: inactive; HTRA1 inh: inactive; SIAE inh: 17.6; PRMT1 FP inh: inactive; TCR-CD3 inh: inactive; SIAE confirm: inactive

Results for Cc1ccc(NC(=S)N/N=C/c2c(C)[nH]c3ccccc23)cc1 ?
mABHD4 FP: inactive; HTRA1 inh: inactive; SIAE inh: 37.6; PRMT1 FP inh: inactive; TCR-CD3 inh: inactive; SIAE confirm: 38.4

How did COC(=O)c1ccccc1NC(=O)NC1CCCC1 do in these assays?
mABHD4 FP: inactive; HTRA1 inh: inactive; SIAE inh: inactive; PRMT1 FP inh: inactive; TCR-CD3 inh: inactive

What do the screens show for `O=C(OCC(=O)c1c[nH]c2ccccc12)c1cccc([N+](=O)[O-])c1`?
mABHD4 FP: inactive; HTRA1 inh: inactive; SIAE inh: 21.3; PRMT1 FP inh: inactive; TCR-CD3 inh: inactive; SIAE confirm: inactive

Results for O=C(Nc1cccc(-c2csc(Nc3ccc(Cl)cc3)n2)c1)c1cc([N+](=O)[O-])cc(C(F)(F)F)c1 ?
mABHD4 FP: inactive; HTRA1 inh: inactive; SIAE inh: 28.6; PRMT1 FP inh: inactive; TCR-CD3 inh: inactive; SIAE confirm: inactive

What do the screens show for `CCN(CC)c1ccc(/C=N/NC(=O)c2c[nH]c3ccccc23)cc1`?
mABHD4 FP: inactive; HTRA1 inh: inactive; SIAE inh: 24; PRMT1 FP inh: inactive; TCR-CD3 inh: inactive; SIAE confirm: inactive

How did CCCCOCCCNC(=O)C[C@@H]1C(=O)N2CCCC3=C2[C@@]1(C(=O)OC)CCCC3 do in these assays?
mABHD4 FP: inactive; SIAE inh: inactive; PRMT1 FP inh: inactive

Results for CC(=O)N1CCc2cc(S(=O)(=O)NC3CCN(C(=O)CCl)CC3)ccc21 ?
mABHD4 FP: inactive; SIAE inh: inactive; PRMT1 FP inh: inactive

How did CC1=C(C(=O)Nc2cc(C(=O)N3CCN(c4ccc(Cl)cc4)CC3)ccc2C)SCCO1 do in these assays?
mABHD4 FP: inactive; HTRA1 inh: inactive; SIAE inh: 19.2; PRMT1 FP inh: inactive; TCR-CD3 inh: inactive; SIAE confirm: inactive

Results for COc1ccc(CN2C/C(=C/C3=CCCCC3)N(C(=O)OCc3ccccc3)C2=N)c(OC)c1 ?
mABHD4 FP: inactive; SIAE inh: inactive; PRMT1 FP inh: inactive

What do the screens show for `COc1ccc(S[C@]2(C(=O)N(C)C)CC(=O)N(c3ccsc3)[C@@H]2c2ccc(OC)cc2)cc1`?
mABHD4 FP: inactive; SIAE inh: inactive; PRMT1 FP inh: inactive

Results for Brc1ccc(-c2csc(Nc3nc(-c4ccc(Br)cc4)cs3)n2)cc1 ?
mABHD4 FP: inactive; HTRA1 inh: inactive; SIAE inh: 42.2; PRMT1 FP inh: inactive; TCR-CD3 inh: inactive; SIAE confirm: inactive

How did COc1ccccc1N1CCN(C2CCCN(Cc3cccc(O)c3)C2)CC1 (centres undefined) do in these assays?
mABHD4 FP: inactive; HTRA1 inh: inactive; SIAE inh: 17.5; PRMT1 FP inh: inactive; TCR-CD3 inh: inactive; SIAE confirm: inactive

What do the screens show for `COC(=O)Nc1ncc(CN2CCc3ccccc3C2)s1`?
mABHD4 FP: inactive; HTRA1 inh: inactive; SIAE inh: 78.4; PRMT1 FP inh: inactive; TCR-CD3 inh: inactive; SIAE confirm: inactive

Results for COc1ccc(/C=N/NC(=O)C(=O)/C=C2\NC3(CCCC3)Cc3ccccc32)cc1 ?
mABHD4 FP: inactive; HTRA1 inh: inactive; SIAE inh: inactive; PRMT1 FP inh: inactive; TCR-CD3 inh: inactive

How did CCOc1cc(N(CC)CC)ccc1/C=C(/C#N)c1nc2ccccc2[nH]1 do in these assays?
mABHD4 FP: inactive; HTRA1 inh: inactive; SIAE inh: 26.6; PRMT1 FP inh: inactive; TCR-CD3 inh: inactive; SIAE confirm: inactive

Results for O=C1Nc2ccccc2C1=Nc1ccc2[nH]c3ccccc3c2c1 ?
mABHD4 FP: inactive; HTRA1 inh: inactive; SIAE inh: 17.2; PRMT1 FP inh: inactive; TCR-CD3 inh: inactive; SIAE confirm: inactive

How did Cc1ccccc1Cc1c(C)nc2c(C(=O)N3CCN(Cc4ccc5c(c4)OCO5)CC3)cnn2c1C do in these assays?
mABHD4 FP: inactive; HTRA1 inh: inactive; SIAE inh: inactive; PRMT1 FP inh: inactive; TCR-CD3 inh: inactive

What do the screens show for `COC(=O)[C@]12C[C@H](CC(=O)NCCc3ccccc3OC)C(=O)N(CCc3ccc(OC)c(OC)c3)C1=C[C@H](COCc1ccccc1)O[C@@H]2C`?
mABHD4 FP: inactive; SIAE inh: inactive; PRMT1 FP inh: inactive

Screening results as filed in PubChem BioAssay.
